Laboratory results reported in ChEMBL document CHEMBL1128222, “Novel inhibitors for multidrug resistance: 1,3,5-triazacycloheptanes” (J Med Chem, 1995).

Key:
[1] = test system: P388/S; test: In vitro relative vinblastin uptake into P388/s (murine leukemia) cells following 10 uM treatment.; type: functional, Mus musculus
Summary of the method: (§1)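 10^6 P388/S or P388/ADR cells in 1 mL of 20 mM Hepes-buffered medium, pH 7.4. They are incubated with 4.6 kBq [3H]vinblastine with or without 10 μM compound (DMSO final 1%) at 37 °C for 30 min. Cells are then chilled, pelleted at 2 °C and washed twice in cold PBS. They are solubilized in NaOH and counted. The value is uptake relative to untreated cells.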

[2] = test system: P388/ADR; test: In vitro relative vinblastin uptake into P388/ADR (murine leukemia/multidrug resistant) cells following 10 uM treatment.; type: functional, Mus musculus; summary of the method: as §1
[3] = test system: Mus musculus; test: Evaluation of Survival of mice upon intraperitoneal injection of VBL at a concentration of 0.2 mg/kg; type: functional; conditions: ip
Summary of the method: (§2)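 Female CD2F1 mice, 5 per group, were inoculated i.p. with 1.0 × 10^6 P388/ADR cells on day 0. VBL was given by i.p. injection and/or the test agent orally on days 1-4 and 6-8. Read-out was survival days (average ± SD) and ILS (%) against the untreated group, with P < 0.05 by Student's t-test or a two-sample test with Welch's correction.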

[4] = test system: Mus musculus; test: In vivo evaluation for the inhibitory activity against drug sensitive P388 cells (P388/S) cells bearing mice at dose 0.2 mg/kg; type: functional
Summary of the method: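 Mice were implanted with 1 × 10^6 P388/S cells on day 0 and given VBL by i.p. injection on days 1-4 and 6-8. Survival days (average ± SD) and ILS (%) were compared with the untreated group, with P < 0.05 by Student's t-test or Welch-corrected two-sample test.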

[5] = test system: Mus musculus; test: In vivo evaluation for the inhibitory activity against drug sensitive P388 cells (P388/S) cells bearing mice at a concentration of 0.2 mg/kg
[6] = test system: Mus musculus; test: Evaluation of ILS percentage of mice upon intraperitoneal injection of VBL at a concentration of 0.2 mg/kg; type: functional; conditions: ip; summary of the method: as §2
[7] = test system: P388/S; test: Evaluation of inhibitory activity and cisplatin against drug sensitive P388 cells (P388/S) cells; type: functional, cell-based, Mus musculus; conditions: Mus musculus, P388/S
Summary of the method: (§3)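 P388/S or P388/ADR cells at 10^5 cells/mL in RPMI-1640/10% FCS medium. They receive graded adriamycin, mitomycin C or cisplatin, alone or together with 2.5 μM modulator, for 48 h (DMSO final 0.25%). Growth is read by MTT and the antitumor-drug IC50 is reported.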

[8] = test system: P388/ADR; test: Evaluation of inhibitory activity and adriamycin against multidrug resistant P388 cells (P388/ADR) cells; conditions: Mus musculus
[9] = test system: Mus musculus; test: Evaluation of ILS percentage of mice upon intraperitoneal injection of VBL and/or oral administration on days 1-4 and 6-8 at a concentration of 10 mg/kg; type: functional; summary of the method: as §2
[10] = test system: P388/ADR; test: In vitro for the inhibitory activity against multidrug resistant P388 cells (P388/ADR) cells at a concentration of 2.5 uM; type: functional, cell-based; conditions: Mus musculus
Summary of the method: (§4)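 P388/S and P388/ADR murine leukemia cells are maintained by weekly intraperitoneal passage in female CDF1 mice. For the assay they are seeded at 10^5 cells/mL in RPMI-1640 with 10% FCS, 20 μM β-mercaptoethanol and 100 μg/mL kanamycin. Vinblastine is given with or without modulator (0–5.0 μM; DMSO final 0.25%) for 48 h. Growth is read by MTT and vinblastine IC50 is reported.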

[11] = test system: P388/ADR; test: In vitro for the inhibitory activity against multidrug resistant P388 cells (P388/ADR) cells at a concentration of 5 uM; type: functional, cell-based; conditions: Mus musculus; summary of the method: as §4
[12] = test system: Mus musculus; test: Evaluation of ILS percentage of mice upon intraperitoneal injection of VBL / oral administration on days 1-4 and 6-8 at a concentration of 40 mg/kg; type: functional; summary of the method: as §2
[13] = test system: P388/S; test: Relative increase in inhibitory activity against drug sensitive P388 cells (P388/S) cells at a concentration of 2.5 uM in presence of vinblastine; type: functional, Mus musculus
Summary of the method: (§5)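 Same 48 h MTT growth assay in P388/S or P388/ADR cells at 10^5 cells/mL. Vinblastine IC50 is found alone and with modulator at 1.0, 2.5 or 5.0 μM. The value is the relative increase in vinblastine growth-inhibitory effect, taken as the fold change in IC50 from the combined treatment.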

[14] = test system: Mus musculus; test: Evaluation of Survival of mice upon intraperitoneal injection of VBL and/or oral administration on days 1-4 and 6-8 at a concentration of 10 mg/kg; type: functional; summary of the method: as §2
[15] = test system: P388/ADR; test: Inhibitory activity against multidrug resistant P388 cells (P388/ADR) cells at a concentration of 2.5 uM in presence of adriamycin; conditions: Mus musculus
[16] = test system: P388/ADR; test: Relative increase in inhibitory activity against multidrug resistant P388 cells (P388/ADR) cells at a concentration of 5.0 uM in presence of vinblastine; type: functional, Mus musculus; summary of the method: as §5
[17] = test system: P388/S; test: Inhibitory activity against drug sensitive P388 cells (P388/S) cells in presence of mitomycin C; type: functional, cell-based; conditions: Mus musculus; summary of the method: as §3
[18] = test system: P388/ADR; test: In vitro for the inhibitory activity against multidrug resistant P388 cells (P388/ADR) cells at a concentration of 1.0 uM; type: functional, cell-based; conditions: Mus musculus; summary of the method: as §4
[19] = test system: P388/ADR; test: In vitro for the inhibitory activity against multidrug resistant P388 cells (P388/ADR) cells at a concentration of 0 uM; type: functional, cell-based; conditions: Mus musculus; summary of the method: as §4
[20] = test system: P388/ADR; test: Inhibitory activity against multidrug resistant P388 cells (P388/ADR) cells at a concentration of 2.5 uM in presence of mitomycin C; conditions: Mus musculus
[21] = test system: P388/S; test: Inhibitory activity against drug sensitive P388 cells (P388/S) cells in presence of cisplatin; type: functional, cell-based; conditions: Mus musculus; summary of the method: as §3
[22] = test system: Mus musculus; test: Evaluation of ILS percentage of mice upon intraperitoneal injection of VBL / oral administration on days 1-4 and 6-8 at a concentration of 20 mg/kg; type: functional; summary of the method: as §2
[23] = test system: P388/ADR; test: Relative increase in inhibitory activity against multidrug resistant P388 cells (P388/ADR) cells at a concentration of 1.0 uM in presence of vinblastine; type: functional, Mus musculus; summary of the method: as §5
[24] = test system: P388/S; test: Inhibitory activity against drug sensitive P388 cells (P388/S) cells in presence of adriamycin; type: functional, cell-based; conditions: Mus musculus; summary of the method: as §3
[25] = test system: Mus musculus; test: Evaluation of Survival of mice upon intraperitoneal injection of VBL and/or oral administration on days 1-4 and 6-8 at a concentration of 20 mg/kg; type: functional; summary of the method: as §2
[26] = test system: P388/S; test: In vitro evaluation for the inhibitory activity against drug sensitive P388 cells (P388/S) cells at a concentration of 2.5 uM; type: functional, cell-based; conditions: Mus musculus; summary of the method: as §4
[27] = test system: P388/S; test: In vitro evaluation for the inhibitory activity against drug sensitive P388 cells (P388/S) cells at a concentration of 5.0 uM; type: functional, cell-based; conditions: Mus musculus; summary of the method: as §4
[28] = test system: P388/S; test: In vitro evaluation for the inhibitory activity against drug sensitive P388 cells (P388/S) cells at a concentration of 0 uM; type: functional, cell-based; conditions: Mus musculus; summary of the method: as §4
[29] = test system: P388/S; test: Relative increase in inhibitory activity against drug sensitive P388 cells (P388/S) cells at a concentration of 5.0 uM in presence of vinblastine; type: functional, Mus musculus; summary of the method: as §5
[30] = test system: P388/ADR; test: Inhibitory activity against multidrug resistant P388 cells (P388/ADR) cells at a concentration of 2.5 uM in presence of cisplatin; conditions: Mus musculus
[31] = test system: P388/ADR; test: Relative increase in inhibitory activity against multidrug resistant P388 cells (P388/ADR) cells at a concentration of 2.5 uM in presence of vinblastine; type: functional, Mus musculus; summary of the method: as §5
[32] = test system: P388/S; test: In vitro evaluation for the inhibitory activity against drug sensitive P388 cells (P388/S) cells at a concentration of 1.0 uM; type: functional, cell-based; conditions: Mus musculus; summary of the method: as §4
[33] = test system: P388/S; test: Relative increase in inhibitory activity against drug sensitive P388 cells (P388/S) cells at a concentration of 1.0 uM in presence of vinblastine; type: functional, Mus musculus; summary of the method: as §5
[34] = test system: Mus musculus; test: Evaluation of Survival of mice intraperitoneal injection of VBL and/or oral administration on days 1-4 and 6-8 at a concentration of 40 mg/kg in mice; type: functional; summary of the method: as §2
[35] = test system: Mus musculus; test: Evaluation of ILS percentage of mice upon oral administration on days 1-4 and 6-8 at a concentration of 40 mg/kg; type: functional; summary of the method: as §2
[36] = test system: Mus musculus; test: Evaluation of Survival of mice upon oral administration on days 1-4 and 6-8 at a concentration of 40 mg/kg; type: functional; summary of the method: as §2

SMILES: O=C1NC(=S)N(Cc2cccc(Cl)c2)CCN1Cc1cccc(Cl)c1
- Relative uptake [1]: 1.26
- Relative uptake [2]: 6.14

SMILES: CC[C@]1(O)C[C@@H]2CN(CCc3c([nH]c4ccccc34)[C@@](C(=O)OC)(c3cc4c(cc3OC)N(C)[C@H]3[C@@](O)(C(=O)OC)[C@H](OC(C)=O)[C@]5(CC)C=CCN6CC[C@]43[C@@H]65)C2)C1 [VINBLASTINE]
- ILS at 0.2 mg/kg [3]: 14.6%
- Survival days [4]: 15.5
- Survival days [5]: 15.5
- ILS at 0.2 mg/kg [6]: 89%

SMILES: O=C1NC(=O)N(Cc2cccc(Cl)c2)CCCN1Cc1cccc(Cl)c1
- Relative uptake [1]: 1.12
- Relative uptake [2]: 2.62

SMILES: COC12[C@H](COC(N)=O)C3=C(C(=O)C(C)=C(N)C3=O)N1C[C@@H]1N[C@@H]12.CSC1=NC(=O)N(Cc2ccc(Cl)cc2)CCN1Cc1ccc(Cl)cc1
- IC50 [7]: 44 nM
- IC50 [8]: 264 nM

SMILES: CSC1=NC(=S)N(Cc2ccccc2)CCN1Cc1ccccc1
- Relative uptake [1]: 1.19
- Relative uptake [2]: 3.44

SMILES: S=C1NC(=S)N(Cc2cccc(Cl)c2)CCN1Cc1cccc(Cl)c1
- Relative uptake [1]: 1.34
- Relative uptake [2]: 5.34

SMILES: COc1ccc(CN2CCN(Cc3ccc(OC)c(OC)c3)C(SC)=NC2=O)cc1OC
- Relative uptake [1]: 1.04
- Relative uptake [2]: 1.14

SMILES: O=C1NC(=O)N(Cc2cccc(Cl)c2)CCN1Cc1cccc(Cl)c1
- Relative uptake [1]: 1.2
- Relative uptake [2]: 1.05

SMILES: CSC1=NC(=O)N(Cc2cccc(Cl)c2)CCN1Cc1cccc(Cl)c1
- Relative uptake [1]: 1.16
- Relative uptake [2]: 6.75

SMILES: O=C1NC(=O)N(Cc2ccccc2)CCCN1Cc1ccccc1
- Relative uptake [1]: 0.93
- Relative uptake [2]: 1.78

SMILES: COc1ccc(CN2CCN(Cc3ccc(OC)c(OC)c3)C(=S)NC2=O)cc1OC
- Relative uptake [1]: 1.14
- Relative uptake [2]: 2.36

SMILES: O=C1NC(=S)N(Cc2ccccc2)CCN1Cc1ccccc1
- Relative uptake [1]: 1.2
- Relative uptake [2]: 2.11

SMILES: CC[C@]1(O)C[C@H]2CN(CCc3c([nH]c4ccccc34)[C@@](C(=O)OC)(c3cc4c(cc3OC)N(C)[C@H]3[C@@](O)(C(=O)OC)[C@H](OC(C)=O)[C@]5(CC)C=CCN6CC[C@]43[C@@H]65)C2)C1.CSC1=NC(=O)N(Cc2ccc(Cl)cc2)CCN1Cc1ccc(Cl)cc1
- ILS at 10 mg/kg [9]: 20.8%
- IC50 [10]: 6.2 nM
- IC50 [11]: 2.2 nM
- ILS at 40 mg/kg [12]: 45.8%
- Relative activity [13]: 2.4
- Survival days [14]: 11.6
- IC50 [15]: 90 nM
- Relative activity [16]: 23
- IC50 [17]: 44 nM
- IC50 [18]: 23 nM
- IC50 [19]: 70 nM
- IC50 [20]: 264 nM
- IC50 [21]: 72 nM
- ILS at 20 mg/kg [22]: 37.5%
- Relative activity [23]: 3.2
- IC50 [24]: 13 nM
- Survival days [25]: 13.2
- IC50 [26]: 0.7 nM
- IC50 [27]: 0.4 nM
- IC50 [28]: 1.7 nM
- Relative activity [29]: 4.3
- IC50 [30]: 51 nM
- Relative activity [31]: 11
- IC50 [32]: 0.9 nM
- Relative activity [33]: 1.9
- Survival days [34]: 14

SMILES: CSC1=NC(=O)N(Cc2ccc(Cl)cc2)CCN1Cc1ccc(Cl)cc1
- ILS at 40 mg/kg [35]: 4.2%
- Relative uptake [1]: 1.28
- Survival days [36]: 10
- Relative uptake [2]: 6.87

SMILES: O=C1NC(=S)N(Cc2ccc(Cl)cc2)CCN1Cc1ccc(Cl)cc1
- Relative uptake [1]: 1.3
- Relative uptake [2]: 5.35
